Numbered stars: 1 amine (or outer) side, 2 acyl side, 3 side chain; on linkers, the order of the positions; unused ones are H or OH. Bridge positions count the residues as written; N and C are the ends. Square brackets hold non-standard residues; d marks the D form. Peptide text beside a SMILES is read from it. * marks the point of attachment. X4 = CONC(=O)CC[C@H](N[*:1])C(=O)[*:2]; Ala(cPent) = N[C@@H](CC1CCCC1)C(=O)O; Orn = NCCC[C@H](N)C(=O)O; Dab = NCC[C@H](N)C(=O)O; NHiBu = CC(C)CN*; NHOH = ON*
Assays:
[1] = target: T1, Oxytocin receptor (Homo sapiens, UniProt P30559); assay: Agonist activity at human OT receptor expressed in CHO-K1 cells by luciferase reporter gene assay; assay type: functional, cell-based
T1 sequence (P30559 whole entry): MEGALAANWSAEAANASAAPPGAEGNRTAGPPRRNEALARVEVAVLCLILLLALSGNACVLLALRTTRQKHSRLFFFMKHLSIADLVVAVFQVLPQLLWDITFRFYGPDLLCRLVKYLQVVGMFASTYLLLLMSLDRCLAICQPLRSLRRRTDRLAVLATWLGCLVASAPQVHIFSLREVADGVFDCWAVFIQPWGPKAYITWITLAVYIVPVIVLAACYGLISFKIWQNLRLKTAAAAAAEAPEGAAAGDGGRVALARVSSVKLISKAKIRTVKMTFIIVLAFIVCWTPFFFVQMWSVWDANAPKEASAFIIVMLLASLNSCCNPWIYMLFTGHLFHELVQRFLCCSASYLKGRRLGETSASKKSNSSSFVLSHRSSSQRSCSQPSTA

[2] = target: T2, Vasopressin V2 receptor (Homo sapiens, UniProt P30518); assay: Agonist activity at recombinant human vasopressin V2 receptor expressed in HEK293 cells by luciferase reporter gene assay; assay type: functional, cell-based
[3] = target: T3, Vasopressin V1b receptor (Homo sapiens, UniProt P47901); assay: Agonist activity at recombinant human vasopressin V1b receptor expressed in Flp-In-293 cells by luciferase reporter gene assay; assay type: functional, cell-based; conditions: read-out: EC50
T3 sequence (P47901 whole entry): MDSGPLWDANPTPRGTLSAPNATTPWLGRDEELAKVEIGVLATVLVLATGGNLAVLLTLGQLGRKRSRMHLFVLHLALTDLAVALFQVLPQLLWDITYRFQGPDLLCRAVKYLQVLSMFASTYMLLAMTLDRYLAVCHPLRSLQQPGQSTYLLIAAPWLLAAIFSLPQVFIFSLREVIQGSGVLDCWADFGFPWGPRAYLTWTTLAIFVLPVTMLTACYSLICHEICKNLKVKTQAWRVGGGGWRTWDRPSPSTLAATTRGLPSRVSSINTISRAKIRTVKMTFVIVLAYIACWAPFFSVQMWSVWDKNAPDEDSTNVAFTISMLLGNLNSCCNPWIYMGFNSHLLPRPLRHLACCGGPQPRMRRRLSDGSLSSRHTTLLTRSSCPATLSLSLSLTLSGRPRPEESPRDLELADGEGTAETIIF
Procedure, shortened: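 Reporter gene assays in HEK293 cells transiently cotransfected with V1a (human or rat) or human V2 receptor vector plus NFAT-luciferase (V1a) or CRE-luciferase (V2) reporter; V1b in Flp-In-293 stably expressing receptor, OT in CHO-K1 stably expressing receptor, both transiently transfected with NFAT-luciferase. Two days post-transfection, peptides added for 5 h at 37 °C, lysis with luciferin, luminescence read.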

[4] = target: Vasopressin V1a receptor (Homo sapiens, UniProt P37288); assay: Agonist activity at recombinant human vasopressin V1a receptor expressed in HEK293 cells by luciferase reporter gene assay; assay type: functional, cell-based; conditions: read-out: EC50
[5] = target: Vasopressin V1a/V2 (Homo sapiens) (UniProt P30518+P37288); assay: Selectivity ratio of EC50 for human vasopressin V2 receptor to EC50 for human vasopressin V1a receptor
[6] = species on record: Homo sapiens; assay: Selectivity ratio of EC50 for human vasopressin V1b receptor to EC50 for human vasopressin V1a receptor
[7] = target: T2, Vasopressin V2 receptor; assay: Partial agonist activity at recombinant human vasopressin V2 receptor expressed in HEK293 cells by luciferase reporter gene assay; assay type: functional, cell-based
Procedure, shortened: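 Same luciferase reporter systems (OT in stable CHO-K1, V1b in stable Flp-In-293, each with transient NFAT-luciferase; V1a in HEK293 with NFAT-luciferase, V2 in HEK293 with CRE-luciferase). Peptides added for 5 h at 37 °C two days post-transfection, luminescence read. Partial agonism means efficacy <70%.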

[8] = species on record: Homo sapiens; assay: Selectivity ratio of EC50 for human oxytocin receptor to EC50 for human vasopressin V1a receptor
[9] = target: Vasopressin V1a receptor (Rattus norvegicus, UniProt P30560); assay: Agonist activity at recombinant rat vasopressin V1a receptor expressed in HEK293 cells by luciferase reporter gene assay; assay type: functional, cell-based; conditions: read-out: EC50
Vasopressin V1a receptor (Rattus norvegicus, UniProt P30560), sequence (P30560 whole entry): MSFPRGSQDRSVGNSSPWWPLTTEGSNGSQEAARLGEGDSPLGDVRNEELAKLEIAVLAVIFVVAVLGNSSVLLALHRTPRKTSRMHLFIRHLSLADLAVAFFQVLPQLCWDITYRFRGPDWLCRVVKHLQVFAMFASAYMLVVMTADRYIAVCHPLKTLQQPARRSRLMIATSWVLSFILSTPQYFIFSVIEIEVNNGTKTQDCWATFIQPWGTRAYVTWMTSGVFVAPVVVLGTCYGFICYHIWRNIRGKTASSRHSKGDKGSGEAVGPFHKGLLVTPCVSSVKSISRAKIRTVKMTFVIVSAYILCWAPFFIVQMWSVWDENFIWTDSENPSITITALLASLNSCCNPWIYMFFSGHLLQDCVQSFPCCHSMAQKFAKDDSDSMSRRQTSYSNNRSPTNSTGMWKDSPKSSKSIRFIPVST

Vasopressin V1a receptor (Homo sapiens, UniProt P37288), sequence (P37288 whole entry): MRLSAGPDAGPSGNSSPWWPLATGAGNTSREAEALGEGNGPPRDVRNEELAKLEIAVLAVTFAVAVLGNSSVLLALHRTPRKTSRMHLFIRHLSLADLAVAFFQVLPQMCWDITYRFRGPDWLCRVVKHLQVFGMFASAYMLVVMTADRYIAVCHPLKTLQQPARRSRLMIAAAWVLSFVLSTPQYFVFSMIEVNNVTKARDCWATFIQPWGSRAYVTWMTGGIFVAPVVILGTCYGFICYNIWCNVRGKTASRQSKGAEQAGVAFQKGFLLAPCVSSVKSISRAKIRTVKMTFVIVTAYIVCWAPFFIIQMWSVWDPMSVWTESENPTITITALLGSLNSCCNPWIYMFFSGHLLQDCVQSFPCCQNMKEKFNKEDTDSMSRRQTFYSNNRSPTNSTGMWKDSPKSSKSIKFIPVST
T2 sequence (P30518 whole entry): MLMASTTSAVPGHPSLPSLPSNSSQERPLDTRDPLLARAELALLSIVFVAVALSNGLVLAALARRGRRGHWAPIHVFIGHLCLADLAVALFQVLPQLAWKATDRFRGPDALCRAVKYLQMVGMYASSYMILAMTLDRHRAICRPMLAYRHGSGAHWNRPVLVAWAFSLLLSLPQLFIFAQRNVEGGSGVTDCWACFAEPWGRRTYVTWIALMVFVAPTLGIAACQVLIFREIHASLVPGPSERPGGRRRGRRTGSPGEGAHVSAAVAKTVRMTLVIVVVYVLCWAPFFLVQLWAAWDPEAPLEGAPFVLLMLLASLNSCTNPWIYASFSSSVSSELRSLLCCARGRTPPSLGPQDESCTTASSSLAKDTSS
Vasopressin V1a/V2 (Homo sapiens), sequence (P30518 whole entry, looked up): as the sequence (P30518 whole entry) above
Vasopressin V1a/V2 (Homo sapiens), sequence (P37288 whole entry, looked up): as the sequence (P37288 whole entry) above

EC50 ([1]; cho-k1, read-out: EC50)	EC50 ([1]; read-out: pEC50 (converted))	EC50 ([2]; read-out: EC50)	EC50 [3]	EC50 [4]	Ratio EC50 [5]	Ratio EC50 [6]	Efficacy [7]	Ratio EC50 [8]	EC50 ([2]; hek293, read-out: EC50)	EC50 ([2]; read-out: pEC50 (converted))	SMILES	EC50 [9]
> 10000 nM	> 10000 nM	5300 nM	8.7 nM	3.9 nM	1300	2.2	< 70%	> 2500	–	–	CC[C@H](C)[C@@H]1NC(=O)[C@H](Cc2ccccc2)NC(=O)[C@@H](N)CSSC[C@@H](C(=O)N2CCC[C@H]2C(=O)N[C@@H](CCN)C(=O)NCC(N)=O)NC(=O)[C@H](CC(N)=O)NC(=O)[C@H](CC(=O)NC)NC1=O (H-CFID(NHMe)NCP[Dab]G-NH2; disulfide 1-6)	–
> 10000 nM	> 10000 nM	9.2 nM	15 nM	0.14 nM	65	100	–	> 71000	–	–	NCCC[C@H](NC(=O)[C@@H]1CCCN1C(=O)[C@@H]1CSSC[C@H](N)C(=O)N[C@@H](Cc2ccccc2)C(=O)N[C@@H](Cc2ccccc2)C(=O)N[C@@H](CCC(N)=O)C(=O)N[C@@H](CC(N)=O)C(=O)N1)C(=O)NCC(N)=O (H-CFFQNCP[Orn]G-NH2; disulfide 1-6)	–
> 10000 nM	> 10000 nM	1700 nM	28 nM	1.1 nM	1500	25	–	> 9000	–	–	CC[C@H](C)[C@@H]1NC(=O)[C@H](Cc2ccccc2)NC(=O)[C@@H](N)CSSC[C@@H](C(=O)N2CCC[C@H]2C(=O)N[C@@H](CCCN)C(=O)NCC(N)=O)NC(=O)[C@H](CC(N)=O)NC(=O)[C@H](CCC(=O)NOC)NC1=O (H-CFI[X4]NCP[Orn]G-NH2; disulfide 1-6)	–
> 10000 nM	> 10000 nM	170 nM	70 nM	12 nM	14	5.8	–	> 830	–	–	CC[C@H](C)[C@@H]1NC(=O)[C@H](Cc2ccccc2)NC(=O)[C@@H](N)CSSC[C@@H](C(=O)N2CCC[C@H]2C(=O)N[C@@H](CCCN)C(=O)NCC(N)=O)NC(=O)[C@H](CC(N)=O)NC(=O)[C@H](CCC(=O)NO)NC1=O (H-CFIE(NHOH)NCP[Orn]G-NH2; disulfide 1-6)	–
> 10000 nM	> 10000 nM	3000 nM	150 nM	21 nM	140	7.1	< 70%	> 470	–	–	CC[C@H](C)[C@@H]1NC(=O)[C@H](Cc2ccccc2)NC(=O)[C@@H](N)CSSC[C@@H](C(=O)N2CCC[C@H]2C(=O)N[C@@H](CCCN)C(=O)NCC(N)=O)NC(=O)[C@H](CC(N)=O)NC(=O)[C@H](CCC(=O)NCC(C)C)NC1=O (H-CFIE(NHiBu)NCP[Orn]G-NH2; disulfide 1-6)	–
> 10000 nM	> 10000 nM	–	76 nM	11 nM	> 900	6.9	–	> 900	> 10000 nM	> 10000 nM	CC[C@H](C)[C@@H]1NC(=O)[C@H](CC2CCCC2)NC(=O)[C@@H](N)CSSC[C@@H](C(=O)N2CCC[C@H]2C(=O)N[C@@H](CCN)C(=O)NCC(N)=O)NC(=O)[C@H](CC(N)=O)NC(=O)[C@H](CC(N)=O)NC1=O (H-C[Ala(cPent)]INNCP[Dab]G-NH2; disulfide 1-6)	–

SMILES	EC50 ([1]; cho-k1, read-out: EC50)	EC50 ([1]; read-out: pEC50 (converted))	EC50 ([2]; read-out: EC50)	EC50 [3]	EC50 [4]	Ratio EC50 [5]	Ratio EC50 [6]	Efficacy [7]	Ratio EC50 [8]	EC50 ([2]; hek293, read-out: EC50)	EC50 ([2]; read-out: pEC50 (converted))	EC50 [9]
CC[C@H](C)[C@@H]1NC(=O)[C@H](Cc2ccccc2)NC(=O)[C@@H](N)CSSC[C@@H](C(=O)N2CCC[C@H]2C(=O)N[C@@H](CCCN)C(=O)NCC(N)=O)NC(=O)[C@H](CC(N)=O)NC(=O)[C@H](CCC(N)=O)NC1=O (H-CFIQNCP[Orn]G-NH2; disulfide 1-6)	> 10000 nM	> 10000 nM	155 nM	25 nM	–	–	–	–	–	–	–	0.12 nM
